Consider two compounds from ChEMBL document CHEMBL5649170, “Sustained microglial depletion with CSF1R inhibitor impairs parenchymal plaque development in an Alzheimer's disease model” (Nat Commun, 2019).

Usually IC50 stands for the concentration that inhibits the measured activity by half. Higher therefore signals a need for much substance. Broadly, the AUC is concentration integrated over time. A lower AUC goes with low exposure.

The nature of data set [1]: Drug concentration in wildtype mouse brain at 600 ppm administered as rodent chow starting from 1.5 months and measured after 5 months. The data set is classed as ADME, tissue-based. Particulars: route po, time 3.5 months, read-out: Ct. The method in brief:
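WT or 5xFAD mice were fed PLX3397 in AIN-76A chow at 600 ppm or 75 ppm from 1.5 to 5 months of age. Terminal brain and plasma drug concentrations were determined at study end.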

Data set [2] concerns Mus musculus. Briefly: Antialzheimer activity in 5XFAD mouse assessed as average plaque volume in […] cortex at 75 ppm administered as rodent chow starting from 1.5 months and measured after 5 months by immunolabeling based confocal microscopic analysis (reference value: 789.31 to 1314.37 microm3). Type of data set: functional. Particulars: route po, time 3.5 months, 2555 h. The method in brief: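 5xFAD mice fed PLX3397 at 75 ppm in AIN-76A chow from 1.5 to 5 months of age; retrosplenial and somatosensory cortex sections stained with Thio-S and immunolabeled for IBA1; confocal imaging, IBA1+ cells and plaques quantified per region; two-tailed independent t-test, n = 4–5 per group, mean ± SEM.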

The target in data set [3] is Tyrosine-protein kinase JAK3 (Homo sapiens, UniProt P52333). As to the kind of experiment: Inhibition of JAK3 (unknown origin).
In data set [4] the target is Dual specificity protein kinase CLK2 (Homo sapiens, UniProt P49760). Briefly: Inhibition of CLK2 (unknown origin).
The target of data set [5] is Tyrosine-protein kinase Lyn (Homo sapiens, UniProt P07948). As to the kind of experiment: Inhibition of LYN_B (unknown origin).
Data set [6] relates to Mus musculus. As to the kind of experiment: Antialzheimer activity in 5XFAD mouse assessed as microglial elimination in cortex at 1200 ppm administered as rodent chow for 10 weeks by Thio-S staining based confocal microscopic analysis relative to control. The data set is classed as functional. As to conditions: route po. The method in brief:
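1.5-month-old 5xFAD mice fed 1200 ppm PLX5622 chow for 10 weeks; free-floating sections stained with Thio-S and immunolabeled for IBA1 (5% normal serum/0.2% Triton X-100 block, 60 min); confocal imaging of cortex and thalamus to assess remaining microglia.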

Data set [7] deals with Mus musculus. Briefly: Antialzheimer activity in 5XFAD mouse assessed as time spent in perimeter zone at 1200 ppm administered as rodent chow for 10 to 24 weeks by Open field test (reference value: 169.1 to 285.1 sec). Type of data set: functional. As to conditions: route po, time 10-24 weeks.
The nature of data set [8]: Effect on Chrm3 gene expression in wildtype mouse hippocampus assessed as percent change in Reads Per kilo base per Million mapped reads at 1200 ppm administered as rodent chow starting from 1.5 months and measured after 7 months by RNA-Seq analysis (reference value: 85.337 to 114.189 %). As to conditions: route po, time 5.5 months, 4015 h. The data set is classed as functional. The method in brief: (§1)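 WT and 5xFAD mice were treated with 1200 ppm PLX5622 chow or control chow from 1.5 to 7 months of age. Brains were microdissected into cortex, hippocampus and thalamus, and RNA was extracted from tissue powder. Whole-transcriptome RNA-Seq libraries were sequenced, with n = 4 per group per region (48 samples).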

Data set [9] in a line: Effect on Clec7a gene expression in 5XFAD mouse cortex at 1200 ppm administered as rodent chow starting from 1.5 months and measured after 7 months by RNA-Seq analysis (reference value: 2.323 to 6.756 RPKM). Type of data set: functional. Particulars: route po, time 5.5 months, 4015 h. The method in brief:
as §1

Data set [10] in a line: Effect on Ctsd gene expression in 5XFAD mouse cortex at 1200 ppm administered as rodent chow starting from 1.5 months and measured after 7 months by RNA-Seq analysis (reference value: 202.122 to 327.906 RPKM). The data set is classed as functional. As to conditions: route po, time 5.5 months, 4015 h.
Data set [11] deals with Fibroblast growth factor receptor 4 (Homo sapiens, UniProt P22455). Briefly: Inhibition of FGFR4 (unknown origin).
Data set [12] concerns the target Death-associated protein kinase 1 (Homo sapiens, UniProt P53355). As to the kind of experiment: Inhibition of DAPK1 (unknown origin).
Data set [13] concerns the target RAC-alpha serine/threonine-protein kinase (Homo sapiens, UniProt P31749). Briefly: Inhibition of AKT1 (unknown origin).
For data set [14], the target named is Protein kinase C theta type (Homo sapiens, UniProt Q04759). As to the kind of experiment: Inhibition of PRKCQ (unknown origin).
Data set [15] in a line: Effect on Pcdhac1 gene expression in wildtype mouse hippocampus assessed as percent change in Reads Per kilo base per Million mapped reads at 1200 ppm administered as rodent chow starting from 1.5 months and measured after 7 months by RNA-Seq analysis (reference value: 88.246 to 122.665 %). As to conditions: route po, time 5.5 months, 4015 h. The data set is classed as functional.

The target in data set [16] is NT-3 growth factor receptor (Homo sapiens, UniProt Q16288). Briefly: Inhibition of NTRK3 (unknown origin).
The test system of data set [17] is Mus musculus. As to the kind of experiment: Antialzheimer activity in 5XFAD mouse assessed as amyloidbeta42 level in detergent insoluble thalamus fraction measured per microgram protein at 1200 ppm administered as rodent chow starting from 1.5 months and measured after 7 months by ELISA (reference value: 905.886 to 11631931 pg). Type of data set: functional. As to conditions: route po, time 5.5 months, 4015 h. For orientation: In an ELISA, binding on a coated surface is turned into a signal by an enzyme label.

In data set [18] the target is Serine/threonine-protein kinase BRSK1 (Homo sapiens, UniProt Q8TDC3). Briefly: Inhibition of BRSK1 (unknown origin).
A short description of data set [19]: Effect on C1qa gene expression in 5XFAD mouse cortex at 1200 ppm administered as rodent chow starting from 1.5 months and measured after 7 months by RNA-Seq analysis (reference value: 31.609 to 64.988 RPKM). The data set is classed as functional. Particulars: route po, time 5.5 months, 4015 h. Put shortly: as §1
In data set [20] the target is Serine/threonine-protein kinase Sgk1 (Homo sapiens, UniProt O00141). As to the kind of experiment: Inhibition of SGK (unknown origin).
Data set [21] has as its target Ribosomal protein S6 kinase alpha-1 (Homo sapiens, UniProt Q15418). Briefly: Inhibition of RPS6KA1 (unknown origin).
Data set [22] deals with Casein kinase II subunit alpha (Homo sapiens, UniProt P68400). Briefly: Inhibition of CSNK2A1 (unknown origin).
Data set [23] relates to Mus musculus. As to the kind of experiment: Antialzheimer activity in 5XFAD mouse assessed as number of open arm entries at 1200 ppm administered as rodent chow for 10 to 24 weeks by Elevated plus maze test (reference value: 10 to 33). The data set is classed as functional. Particulars: route po, time 10-24 weeks.
Data set [24] in a line: AUC (0 to 24 hrs) in 5XFAD mouse brain at 1200 ppm administered as rodent chow for 180 days. Type of data set: ADME, tissue-based. As to conditions: route po, time 180 day.

Death-associated protein kinase 1, sequence (P53355 whole entry): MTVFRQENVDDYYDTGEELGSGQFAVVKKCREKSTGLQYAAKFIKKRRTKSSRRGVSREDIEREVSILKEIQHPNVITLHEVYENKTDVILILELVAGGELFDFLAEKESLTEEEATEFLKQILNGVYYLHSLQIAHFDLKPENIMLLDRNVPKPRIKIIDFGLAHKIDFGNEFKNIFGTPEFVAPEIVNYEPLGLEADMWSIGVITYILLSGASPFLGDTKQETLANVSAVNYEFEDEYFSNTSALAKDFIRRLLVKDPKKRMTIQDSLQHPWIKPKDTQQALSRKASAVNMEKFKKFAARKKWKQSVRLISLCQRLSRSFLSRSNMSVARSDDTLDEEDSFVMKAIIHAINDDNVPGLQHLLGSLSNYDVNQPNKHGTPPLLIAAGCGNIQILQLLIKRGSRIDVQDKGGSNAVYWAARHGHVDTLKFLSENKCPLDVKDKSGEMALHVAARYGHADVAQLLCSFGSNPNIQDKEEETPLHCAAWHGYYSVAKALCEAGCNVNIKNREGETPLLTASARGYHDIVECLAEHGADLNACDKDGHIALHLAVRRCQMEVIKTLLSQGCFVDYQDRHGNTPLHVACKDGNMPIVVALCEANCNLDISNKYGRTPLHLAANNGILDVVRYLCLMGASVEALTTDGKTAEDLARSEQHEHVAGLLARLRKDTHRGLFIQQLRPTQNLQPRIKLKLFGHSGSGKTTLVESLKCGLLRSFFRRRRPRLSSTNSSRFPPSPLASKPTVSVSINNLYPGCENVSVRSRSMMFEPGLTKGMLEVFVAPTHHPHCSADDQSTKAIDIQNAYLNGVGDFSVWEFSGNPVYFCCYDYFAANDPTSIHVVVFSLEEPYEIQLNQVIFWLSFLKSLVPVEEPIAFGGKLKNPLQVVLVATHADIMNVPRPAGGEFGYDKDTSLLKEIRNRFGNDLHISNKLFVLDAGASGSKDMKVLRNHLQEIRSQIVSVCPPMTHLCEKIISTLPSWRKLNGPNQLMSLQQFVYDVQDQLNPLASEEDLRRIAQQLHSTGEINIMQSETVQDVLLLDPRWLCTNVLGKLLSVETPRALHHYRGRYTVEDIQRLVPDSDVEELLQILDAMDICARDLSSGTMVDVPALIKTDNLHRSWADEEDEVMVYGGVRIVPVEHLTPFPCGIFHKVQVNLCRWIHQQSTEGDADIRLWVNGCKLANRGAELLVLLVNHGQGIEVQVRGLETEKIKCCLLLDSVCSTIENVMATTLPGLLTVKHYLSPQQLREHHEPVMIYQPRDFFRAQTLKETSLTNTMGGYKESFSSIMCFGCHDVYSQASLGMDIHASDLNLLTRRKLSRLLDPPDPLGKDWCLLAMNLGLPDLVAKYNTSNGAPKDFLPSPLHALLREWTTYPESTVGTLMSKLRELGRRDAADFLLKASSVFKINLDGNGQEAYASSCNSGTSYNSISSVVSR
Protein kinase C theta type, sequence (Q04759 whole entry): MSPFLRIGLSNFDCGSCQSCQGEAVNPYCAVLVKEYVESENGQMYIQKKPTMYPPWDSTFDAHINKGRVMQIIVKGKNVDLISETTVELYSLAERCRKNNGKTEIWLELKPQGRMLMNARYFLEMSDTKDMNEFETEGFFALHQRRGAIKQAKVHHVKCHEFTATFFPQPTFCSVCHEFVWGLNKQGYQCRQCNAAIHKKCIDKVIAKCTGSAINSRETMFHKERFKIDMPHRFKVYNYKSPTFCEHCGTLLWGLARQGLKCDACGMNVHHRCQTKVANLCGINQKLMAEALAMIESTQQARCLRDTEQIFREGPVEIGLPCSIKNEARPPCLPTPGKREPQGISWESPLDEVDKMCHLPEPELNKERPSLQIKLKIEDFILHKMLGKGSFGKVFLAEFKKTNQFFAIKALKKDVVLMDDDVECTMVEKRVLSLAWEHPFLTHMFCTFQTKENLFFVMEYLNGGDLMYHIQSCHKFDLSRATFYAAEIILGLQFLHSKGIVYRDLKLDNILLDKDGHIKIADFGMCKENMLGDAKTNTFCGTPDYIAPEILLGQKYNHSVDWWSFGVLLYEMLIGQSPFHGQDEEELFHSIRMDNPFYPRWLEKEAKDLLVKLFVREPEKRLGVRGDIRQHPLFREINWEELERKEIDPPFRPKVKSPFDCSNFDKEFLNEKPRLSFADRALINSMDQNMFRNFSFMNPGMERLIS
RAC-alpha serine/threonine-protein kinase, sequence (P31749 whole entry): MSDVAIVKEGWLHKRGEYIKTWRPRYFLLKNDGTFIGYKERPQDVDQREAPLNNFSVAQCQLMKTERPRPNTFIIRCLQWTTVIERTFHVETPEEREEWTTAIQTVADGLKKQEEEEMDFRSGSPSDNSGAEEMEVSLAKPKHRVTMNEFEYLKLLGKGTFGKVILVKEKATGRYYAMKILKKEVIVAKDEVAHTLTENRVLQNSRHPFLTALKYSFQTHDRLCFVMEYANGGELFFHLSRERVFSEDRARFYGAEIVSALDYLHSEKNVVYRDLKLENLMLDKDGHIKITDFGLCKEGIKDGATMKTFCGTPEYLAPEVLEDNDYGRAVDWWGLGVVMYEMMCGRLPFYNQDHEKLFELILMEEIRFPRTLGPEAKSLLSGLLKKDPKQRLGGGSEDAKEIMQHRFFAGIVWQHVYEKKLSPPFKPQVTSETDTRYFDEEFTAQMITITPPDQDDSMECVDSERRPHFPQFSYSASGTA
Tyrosine-protein kinase JAK3, sequence (P52333 whole entry): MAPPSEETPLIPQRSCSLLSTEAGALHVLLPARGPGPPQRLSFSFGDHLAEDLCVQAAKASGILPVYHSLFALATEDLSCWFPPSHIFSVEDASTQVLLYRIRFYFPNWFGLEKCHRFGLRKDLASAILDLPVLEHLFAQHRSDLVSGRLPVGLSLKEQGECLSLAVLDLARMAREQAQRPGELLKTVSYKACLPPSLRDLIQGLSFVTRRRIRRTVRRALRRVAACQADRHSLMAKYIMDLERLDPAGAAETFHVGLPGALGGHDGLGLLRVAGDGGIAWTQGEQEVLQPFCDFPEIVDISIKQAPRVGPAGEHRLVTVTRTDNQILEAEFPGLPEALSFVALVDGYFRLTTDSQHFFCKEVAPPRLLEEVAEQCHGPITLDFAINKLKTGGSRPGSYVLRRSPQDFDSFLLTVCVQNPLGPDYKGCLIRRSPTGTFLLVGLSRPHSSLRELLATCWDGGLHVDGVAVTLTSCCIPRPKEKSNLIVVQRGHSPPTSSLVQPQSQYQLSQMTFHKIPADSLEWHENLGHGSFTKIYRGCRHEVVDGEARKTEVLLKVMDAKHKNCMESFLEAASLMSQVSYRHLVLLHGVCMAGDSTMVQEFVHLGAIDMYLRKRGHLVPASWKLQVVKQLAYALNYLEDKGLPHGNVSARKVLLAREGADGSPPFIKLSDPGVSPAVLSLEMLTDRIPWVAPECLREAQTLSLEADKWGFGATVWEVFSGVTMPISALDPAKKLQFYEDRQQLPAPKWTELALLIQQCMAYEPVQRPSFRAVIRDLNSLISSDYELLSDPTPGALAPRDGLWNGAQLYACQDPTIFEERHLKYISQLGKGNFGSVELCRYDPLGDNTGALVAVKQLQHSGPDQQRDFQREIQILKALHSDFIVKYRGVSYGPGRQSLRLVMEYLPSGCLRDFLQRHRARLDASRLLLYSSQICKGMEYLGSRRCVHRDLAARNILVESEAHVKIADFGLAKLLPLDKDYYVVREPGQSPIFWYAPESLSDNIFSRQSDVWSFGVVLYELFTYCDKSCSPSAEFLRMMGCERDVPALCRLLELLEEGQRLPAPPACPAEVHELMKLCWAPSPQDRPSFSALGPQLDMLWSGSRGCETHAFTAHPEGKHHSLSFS
Fibroblast growth factor receptor 4, sequence (P22455 whole entry): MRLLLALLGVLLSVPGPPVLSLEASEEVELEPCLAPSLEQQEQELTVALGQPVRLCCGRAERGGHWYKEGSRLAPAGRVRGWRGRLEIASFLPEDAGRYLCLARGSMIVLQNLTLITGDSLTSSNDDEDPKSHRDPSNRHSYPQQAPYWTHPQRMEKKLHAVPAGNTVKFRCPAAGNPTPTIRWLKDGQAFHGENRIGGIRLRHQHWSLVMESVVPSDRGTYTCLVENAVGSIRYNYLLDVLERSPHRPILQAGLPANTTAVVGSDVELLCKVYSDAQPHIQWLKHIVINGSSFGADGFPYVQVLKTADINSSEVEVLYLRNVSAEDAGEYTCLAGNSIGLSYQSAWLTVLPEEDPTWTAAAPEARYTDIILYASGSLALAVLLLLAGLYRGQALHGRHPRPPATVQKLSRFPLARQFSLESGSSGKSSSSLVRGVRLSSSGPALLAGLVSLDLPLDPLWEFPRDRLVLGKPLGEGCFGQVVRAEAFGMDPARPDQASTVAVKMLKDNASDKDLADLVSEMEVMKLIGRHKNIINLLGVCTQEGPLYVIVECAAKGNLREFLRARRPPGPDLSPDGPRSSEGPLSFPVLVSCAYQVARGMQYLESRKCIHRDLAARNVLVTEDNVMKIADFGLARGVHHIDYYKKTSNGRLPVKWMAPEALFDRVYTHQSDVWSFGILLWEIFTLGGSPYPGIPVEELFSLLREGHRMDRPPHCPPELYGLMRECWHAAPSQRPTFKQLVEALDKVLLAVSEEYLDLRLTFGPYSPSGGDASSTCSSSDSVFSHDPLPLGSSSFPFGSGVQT
Dual specificity protein kinase CLK2, sequence (P49760 whole entry): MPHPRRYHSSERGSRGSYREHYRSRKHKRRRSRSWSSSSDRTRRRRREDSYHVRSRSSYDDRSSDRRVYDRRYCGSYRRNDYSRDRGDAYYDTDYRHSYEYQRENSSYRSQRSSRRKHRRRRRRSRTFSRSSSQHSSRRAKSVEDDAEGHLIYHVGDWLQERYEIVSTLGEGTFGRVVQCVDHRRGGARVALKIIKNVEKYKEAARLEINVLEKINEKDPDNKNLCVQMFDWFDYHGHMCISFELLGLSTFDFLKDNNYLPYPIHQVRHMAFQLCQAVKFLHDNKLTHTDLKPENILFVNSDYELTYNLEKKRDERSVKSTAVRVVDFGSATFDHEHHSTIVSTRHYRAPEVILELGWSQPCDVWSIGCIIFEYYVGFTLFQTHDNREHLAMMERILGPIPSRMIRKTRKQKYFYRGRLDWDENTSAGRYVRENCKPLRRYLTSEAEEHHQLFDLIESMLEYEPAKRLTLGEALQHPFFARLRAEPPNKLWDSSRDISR

Take `FC(F)(F)c1ccc(CNc2ccc(Cc3c[nH]c4ncc(Cl)cc34)cn2)cn1` [PEXIDARTINIB]: the concentration at 2555 h in [1] came out at 5 µM. Besides, in the data set with Mus musculus [2], the Activity worked out at 688.11 um3.
With `COc1ncc(F)cc1CNc1ccc(Cc2c[nH]c3ncc(C)cc23)c(F)n1` [PLX-5622], the IC50 in data set [3], in data set [4], in data set [5], in data set [11], in [12] and in data set [13] was > 1000 nM each time. The IC50 in [14], in data set [16], in data set [18], in data set [20], in [21] and in data set [22] was > 1000 nM in each case. Also, the Activity in the data set with Mus musculus [6] is >99%; in data set [8] it was 79.458%; in data set [9], 0.051 RPKM; in data set [10], 106.638 RPKM; in data set [15], 63.951%; in data set [19], 2.8 RPKM. For the same compound, the Activity in the data set with Mus musculus [23] was 15. In addition, in the data set on Mus musculus [7], the Time came out at 201.4 s. The Flu intensity with Mus musculus [17] came out at 4280.692 a.u. In data set [24], this compound showed an AUC at 4320 h of 57300 ng·h/mL.
